Assay [1] concerns Strongylocentrotus purpuratus. Briefly: Binding affinity to NAADP receptor in sea urchin microsomes assessed as fold increase in IC50 for displacement of [32P]NAADP from receptor relative to NAADP. As to conditions: Microsome. Summed up:
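Competition binding in sea urchin egg homogenate: 0.2 nM [32P]NAADP plus seven competitor concentrations, incubated together 90 min at 4 °C, in triplicate. Filtered, washed, filter-bound radioactivity counted by liquid scintillation. IC50 from fitted curves over ≥3 experiments; fold value is relative to NAADP IC50.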

The test system of assay [2] is Strongylocentrotus purpuratus. Put plainly: Agonist activity at NAADP receptor in sea urchin egg homogenate assessed as desensitization of NAADP-induced Ca2+ release at => 1 nM treated for 9 mins before NAADP challenge by Fluo-3 staining based fluorimetric assay. The assay is classed as functional, tissue-based. In outline:
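Strongylocentrotus purpuratus egg homogenate (1.25% v/v) diluted in intracellular medium: 250 mM potassium gluconate pH 7.2, 0.5 mM ATP, 4 mM […], creatinine kinase, 3 μM Fluo-3; 17 °C. Ca2+ release read as fluorescence (ex 490/em 535 nm); EC50 from plateau maximum vs concentration, mean of ≥3 determinations. For desensitization, 9 min pretreatment, then 1 μM NAADP challenge; mean±SEM, n = 3.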

A short description of assay [3]: Displacement of [32P]NAADP from NAADP receptor in sea urchin microsomes after 90 mins by liquid scintillation counting. On the set-up: species or system Strongylocentrotus purpuratus, Microsome. Summed up:
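Competition binding in sea urchin egg homogenate: 0.2 nM [32P]NAADP plus seven competitor concentrations, incubated together 90 min at 4 °C, in triplicate. Filtered, washed, filter-bound radioactivity counted by liquid scintillation.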

The nature of assay [4]: (§1) Agonist activity at NAADP receptor in sea urchin egg homogenate assessed as induction of Ca2+ release by Fluo-3 staining based fluorimetric assay. The assay is classed as functional, Strongylocentrotus purpuratus.
Assay [5] concerns Strongylocentrotus purpuratus. Put plainly: Agonist activity at NAADP receptor in sea urchin egg homogenate assessed as fold increase in EC50 for induction of Ca2+ release relative to NAADP. It counts as functional, tissue-based.
Assay [6] has as its system Strongylocentrotus purpuratus. Put plainly: Agonist activity at NAADP receptor in sea urchin egg homogenate assessed as induction of Ca2+ release at 2 nM by Fluo-3 staining based fluorimetric assay. It counts as functional, tissue-based.
The subject of assay [7] is Strongylocentrotus purpuratus. Described as §1. The assay is classed as functional.

Calls of active or inactive are those of the source. The rule behind the calls is not given here. Some results are limits rather than exact numbers.

The term IC50 denotes the concentration needed to halve the response being measured. Low readings indicate greater potency in that assay, high ones weaker potency in that assay. In general, EC50 refers to the concentration at which the effect is half-maximal.

As for `Nc1ncnc2c1ncn2[C@@H]1O[C@H](COP(=O)(O)OP(=O)(O)OC[C@@H]2O[C@H]([n+]3cc(C(=O)[O-])cc(C(=O)O)c3)[C@@H](O)[C@H]2O)[C@@H](O)[C@H]1OP(=O)(O)O`, the fold change (FC) is greater than 60000 in assay [1] and greater than 50000 in assay [5]. Further, the result in assay [2] was Active. The compound further registered a half-inhibitory concentration (IC50) in assay [3] greater than 100 µM. Further, in assay [4], the concentration for a half-maximal effect (EC50) is greater than 1000 µM.
In the case of `Nc1cc[n+]([C@H]2O[C@@H](COP(=O)(O)OP(=O)(O)OC[C@H]3O[C@@H](n4cnc5c(N)ncnc54)[C@H](OP(=O)(O)O)[C@@H]3O)[C@H](O)[C@@H]2O)cc1C(=O)[O-]`, the figures for the fold change (FC) in assay [1] and in assay [5] were 88 and 235, respectively. For the same compound, the result in assay [2] was Active. This compound returned an IC50 in assay [3] of 0.141 µM. Also, the EC50 in assay [4] was found to be 4.41 µM.
`Cc1cc(C(=O)[O-])c[n+]([C@H]2O[C@@H](COP(=O)(O)OP(=O)(O)OC[C@H]3O[C@@H](n4cnc5c(N)ncnc54)[C@H](OP(=O)(O)O)[C@@H]3O)[C@H](O)[C@@H]2O)c1`: the outcome in assay [6] and in assay [2] was Active. The results for the fold change (FC) in assay [1] and in assay [5] were 1.2 and 2.3, respectively. In assay [3], this compound returned an IC50 of 0.0019 µM. Moreover, the EC50 in assay [4] turned out to be 0.043 µM. The Activity entry in assay [7] is “Dose-dependent effect”.
Take `Cc1cc[n+]([C@H]2O[C@@H](COP(=O)(O)OP(=O)(O)OC[C@H]3O[C@@H](n4cnc5c(N)ncnc54)[C@H](OP(=O)(O)O)[C@@H]3O)[C@H](O)[C@@H]2O)cc1C(=O)[O-]`: the fold change (FC) in assay [1] was 93; in assay [5], 2200. Besides, in assay [2], the result was Active. Besides, the IC50 in assay [3] came out at 0.149 µM. Further, in assay [4], the concentration for a half-maximal effect (EC50) is 42.2 µM. Moreover, in assay [7], the Activity entry is “Dose-dependent effect”.
In the case of `[N-]=[N+]=Nc1cc(C(=O)[O-])c[n+]([C@H]2O[C@@H](COP(=O)(O)OP(=O)(O)OC[C@H]3O[C@@H](n4cnc5c(N)ncnc54)[C@H](OP(=O)(O)O)[C@@H]3O)[C@H](O)[C@@H]2O)c1`, the fold change (FC) worked out at 11 in assay [1] and 90 in assay [5]. In assay [2], the result was Active. The concentration for half-maximal inhibition (IC50) in assay [3] worked out at 0.018 µM. For the same compound, the EC50 in assay [4] is 1.69 µM.
The like results for `CCc1cc(C(=O)[O-])c[n+]([C@H]2O[C@@H](COP(=O)(O)OP(=O)(O)OC[C@H]3O[C@@H](n4cnc5c(N)ncnc54)[C@H](OP(=O)(O)O)[C@@H]3O)[C@H](O)[C@@H]2O)c1` were, in that order, 23, 18, “Active”, 0.037 µM and 0.352 µM.
For `Nc1ncnc2c1ncn2[C@@H]1O[C@H](COP(=O)(O)OP(=O)(O)OC[C@@H]2O[C@H]([n+]3ccc(-c4ccccc4)c(C(=O)[O-])c3)[C@@H](O)[C@H]2O)[C@@H](O)[C@H]1OP(=O)(O)O` the same measures were 540, greater than 50000, “Active”, 0.859 µM and greater than 1000 µM.
`Nc1cc(C(=O)[O-])c[n+]([C@H]2O[C@@H](COP(=O)(O)OP(=O)(O)OC[C@H]3O[C@@H](n4cnc5c(N)ncnc54)[C@H](OP(=O)(O)O)[C@@H]3O)[C@H](O)[C@@H]2O)c1`: the outcome in assay [6] and in assay [2] was Active. The fold change (FC) was found to be 1.1 in assay [1] and 1.5 in assay [5]. This compound registered an IC50 in assay [3] of 0.0017 µM. Also, in assay [4], the EC50 was 0.0274 µM. Moreover, the Activity result in assay [7] was “Dose-dependent effect”.
For `Nc1ncnc2c1ncn2[C@@H]1O[C@H](COP(=O)(O)OP(=O)(O)OC[C@@H]2O[C@H]([n+]3cccc(C(=O)[O-])c3)[C@@H](O)[C@H]2O)[C@@H](O)[C@H]1OP(=O)(O)O`, in assay [7], the Activity entry was “Dose-dependent effect”.
For the compound `CCCCc1cc[n+]([C@H]2O[C@@H](COP(=O)(O)OP(=O)(O)OC[C@H]3O[C@@H](n4cnc5c(N)ncnc54)[C@H](OP(=O)(O)O)[C@@H]3O)[C@H](O)[C@@H]2O)cc1C(=O)[O-]`, the results for the fold change (FC) in assay [1] and in assay [5] were 303 and greater than 50000, respectively. For the same compound, in assay [2], the outcome was Active. The compound further came in with an IC50 in assay [3] of 0.465 µM. The EC50 in assay [4] was greater than 1000 µM.

These data come from ChEMBL document CHEMBL1275349 (J Med Chem, 2010).
